Experimental data from ChEMBL document CHEMBL1139880, “Potent and selective agonists of human melanocortin receptor 5: cyclic analogues of alpha-melanocyte-stimulating hormone” (J Med Chem, 2007).
Starred links: 1 amine or outer side, 2 acyl side, 3 side chain; linkers in the order of their positions; H or OH if unused. Positions of bridges follow the written chain, without caps; N, C: chain ends. Non-standard residues stand in square brackets, D forms with d. Residues, ends and D or L forms follow the SMILES beside them. ξ: configuration not given here. X7 = O=C([C@H](Cc1ccc(Cc2ccccc2)cc1)N[*:1])[*:2]; Oic(3aξ,7aξ) = O=C(O)[C@@H]1CC2CCCCC2N1; Pip = O=C(O)[C@@H]1CCCCN1; Nle = CCCC[C@H](N)C(=O)O

Legend:
[1] = molecular target: T1, Melanocyte-stimulating hormone receptor (Homo sapiens, UniProt Q01726); assay: Displacement of [125I]NDPalphaMSH from human cloned melanocortin receptor 1b expressed in CHO cells; type: cell-based
Target sequence in this assay (Q01726 whole entry): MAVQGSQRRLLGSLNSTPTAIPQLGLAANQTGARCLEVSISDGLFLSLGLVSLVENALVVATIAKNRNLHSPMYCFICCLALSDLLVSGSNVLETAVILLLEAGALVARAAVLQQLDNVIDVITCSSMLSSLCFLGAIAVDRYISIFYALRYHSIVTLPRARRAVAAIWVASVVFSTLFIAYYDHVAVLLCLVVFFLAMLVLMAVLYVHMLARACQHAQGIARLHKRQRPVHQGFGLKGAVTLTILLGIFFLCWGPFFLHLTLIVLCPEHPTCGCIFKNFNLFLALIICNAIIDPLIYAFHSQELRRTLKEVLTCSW

[2] = molecular target: T2, Melanocortin receptor 3 (Homo sapiens, UniProt P41968); assay: Displacement of [125I]NDPalphaMSH from human cloned MC3R expressed in CHO cells; type: cell-based
[3] = molecular target: T3, Melanocortin receptor 4 (Homo sapiens, UniProt P32245); assay: Displacement of [125I]NDPalphaMSH from human cloned MC4R expressed in CHO cells; type: cell-based
[4] = molecular target: T4, Melanocortin receptor 5 (Homo sapiens, UniProt P33032); assay: Displacement of [125I]NDPalphaMSH from human cloned MC5R expressed in CHO cells; type: cell-based
[5] = molecular target: T1, Melanocyte-stimulating hormone receptor; assay: Agonist activity at human melanocortin receptor 1b expressed in CHO cells assessed as cAMP accumulation; type: functional, cell-based
How it was run: (§1)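 Dissociated CHO cells were spun 5 min and resuspended in Earle's balanced salt solution with 10 mM HEPES pH 7.5, 5 mM MgCl2, 1 mM glutamine and 1 mg/mL BSA. They were incubated 40 min at room temperature with compound (0.003–5000 nM) plus 0.6 mM IBMX, then lysed with 0.1 M HCl. cAMP was measured by Flashplate cAMP assay.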
Target sequence in this assay (Q01726 whole entry): as above

[6] = molecular target: T2, Melanocortin receptor 3; assay: Agonist activity at human MC3R expressed in CHO cells assessed as cAMP accumulation; type: functional, cell-based; how it was run: as §1
[7] = molecular target: T4, Melanocortin receptor 5; assay: Agonist activity at human MC5R expressed in CHO cells assessed as cAMP accumulation; type: functional, cell-based
[8] = molecular target: T2, Melanocortin receptor 3; assay: Agonist activity at human MC3R expressed in CHO cells assessed as cAMP accumulation at 10 uM relative to [125I]NDPalphaMSH; type: functional, cell-based
[9] = molecular target: T3, Melanocortin receptor 4; assay: Agonist activity at human MC4R expressed in CHO cells assessed as cAMP accumulation at 10 uM relative to [125I]NDPalphaMSH; type: functional, cell-based
[10] = molecular target: T1, Melanocyte-stimulating hormone receptor; assay: Agonist activity at human melanocortin receptor 1b expressed in CHO cells assessed as cAMP accumulation at 1 uM relative to [125I]NDPalphaMSH; type: functional, cell-based
Target sequence in this assay (Q01726 whole entry, looked up): as the sequence (Q01726 whole entry) above

[11] = molecular target: T2, Melanocortin receptor 3; assay: Agonist activity at human MC3R expressed in CHO cells assessed as cAMP accumulation at 1 uM relative to [125I]NDPalphaMSH; type: functional, cell-based
[12] = molecular target: T3, Melanocortin receptor 4; assay: Agonist activity at human MC4R expressed in CHO cells assessed as cAMP accumulation at 1 uM relative to [125I]NDPalphaMSH; type: functional, cell-based

T2 sequence (P41968 whole entry): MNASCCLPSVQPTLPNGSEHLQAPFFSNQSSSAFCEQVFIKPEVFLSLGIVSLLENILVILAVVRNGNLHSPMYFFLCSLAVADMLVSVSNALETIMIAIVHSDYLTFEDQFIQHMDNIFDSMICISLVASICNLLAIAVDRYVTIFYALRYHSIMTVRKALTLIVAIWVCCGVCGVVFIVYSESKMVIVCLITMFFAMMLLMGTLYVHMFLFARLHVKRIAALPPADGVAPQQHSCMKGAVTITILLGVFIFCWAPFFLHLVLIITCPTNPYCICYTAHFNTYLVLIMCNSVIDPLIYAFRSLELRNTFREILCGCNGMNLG
T3 sequence (P32245 whole entry): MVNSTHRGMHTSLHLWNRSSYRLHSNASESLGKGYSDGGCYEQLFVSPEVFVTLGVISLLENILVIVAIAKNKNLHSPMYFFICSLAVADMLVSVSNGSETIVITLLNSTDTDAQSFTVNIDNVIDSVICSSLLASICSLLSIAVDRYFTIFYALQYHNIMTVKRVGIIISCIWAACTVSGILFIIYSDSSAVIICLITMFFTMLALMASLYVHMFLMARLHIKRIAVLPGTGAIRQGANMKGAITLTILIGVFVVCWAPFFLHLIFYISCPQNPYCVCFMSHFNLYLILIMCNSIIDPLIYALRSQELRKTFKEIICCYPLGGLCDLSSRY
T4 sequence (P33032 whole entry): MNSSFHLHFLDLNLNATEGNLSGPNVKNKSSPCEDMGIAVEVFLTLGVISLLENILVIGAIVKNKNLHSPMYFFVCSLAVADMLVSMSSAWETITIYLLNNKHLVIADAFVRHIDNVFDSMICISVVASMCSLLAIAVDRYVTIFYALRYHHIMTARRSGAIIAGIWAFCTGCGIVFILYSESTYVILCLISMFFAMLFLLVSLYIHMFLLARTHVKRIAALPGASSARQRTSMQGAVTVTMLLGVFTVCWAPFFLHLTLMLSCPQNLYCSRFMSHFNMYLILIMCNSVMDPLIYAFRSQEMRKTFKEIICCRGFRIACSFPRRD

Compound | IC50 [1] | IC50 [2] | IC50 [3] | IC50 [4] | EC50 [5] | EC50 [6] | EC50 [7] | Activity [11] [%] | other results
CCCC[C@H](NC(C)=O)C(=O)N[C@H]1CC(=O)NCCCC[C@@H](C(N)=O)NC(=O)[C@H](Cc2c[nH]c3ccccc23)NC(=O)[C@@H]2CCCCN2C(=O)[C@@H](Cc2ccc(-c3ccccc3)cc2)NC(=O)[C@H](Cc2c[nH]cn2)NC1=O | 5.9 nM (antagonist) | 1400 nM (antagonist) | 570 nM (antagonist) | 0.72 nM (antagonist) | 3.3 nM (agonist) | 370 nM (agonist) | 0.37 nM (agonist) | – | –
CCCC[C@H](NC(C)=O)C(=O)N[C@H]1CC(=O)NCCCC[C@@H](C(N)=O)NC(=O)[C@H](Cc2cc3ccccc3[nH]2)NC(=O)[C@@H]2CCCN2C(=O)[C@H](Cc2ccccc2)NC(=O)[C@H](Cc2cnc[nH]2)NC1=O | – | – | – | – | – | – | – | – | Activity [8]: 5%; Activity [9]: 7%
CCCC[C@H](NC(C)=O)C(=O)N[C@H]1CC(=O)NCCCC[C@@H](C(N)=O)NC(=O)[C@H](Cc2c[nH]c3ccccc23)NC(=O)[C@@H]2CCCN2C(=O)[C@@H](Cc2ccc(OCC)cc2)NC(=O)[C@H](Cc2cnc[nH]2)NC1=O | 430 nM (antagonist) | > 10000 nM | – | 340 nM (antagonist) | 60 nM (agonist) | > 2500 nM | 270 nM (agonist) | – | –
CCCC[C@H](NC(C)=O)C(=O)N[C@H]1CC(=O)NCCCC[C@@H](C(N)=O)NC(=O)[C@H](Cc2c[nH]c3ccccc23)NC(=O)[C@@H]2CCCCN2C(=O)[C@H](Cc2ccc(Cc3ccccc3)cc2)NC(=O)[C@@H]2CC3CCCCC3N2C1=O (stereo partly drawn) (Ac-[Nle]D[Oic(3aξ,7aξ)][X7][Pip]WK-NH2; lactam 2-7) | – | – | – | – | – | – | – | 2 | Activity [10]: 3%
CCCC[C@H](NC(C)=O)C(=O)N[C@H]1CC(=O)NCCCC[C@@H](C(N)=O)NC(=O)[C@H](Cc2c[nH]c3ccccc23)NC(=O)[C@@H]2CCCCN2C(=O)[C@H](Cc2ccc(-c3ccccc3)cc2)NC(=O)[C@H](c2ccccc2)NC1=O | – | – | – | – | – | – | – | 0 | Activity [10]: 16%; Activity ([12]; filed as agonist): 72%
CCCC[C@H](NC(C)=O)C(=O)N[C@H]1CC(=O)NCCCC[C@@H](C(N)=O)NC(=O)[C@H](Cc2c[nH]c3ccccc23)NC(=O)[C@@H]2CCCCN2C(=O)[C@H](Cc2ccc(-c3ccccc3)cc2)NC(=O)[C@H](C2CCCCC2)NC1=O | – | – | – | – | – | – | – | 1 | Activity ([12]; filed as partial agonist): 43%
CCCC[C@H](NC(C)=O)C(=O)N[C@H]1CC(=O)NCCCC[C@@H](C(N)=O)NC(=O)[C@H](Cc2cc3ccccc3[nH]2)NC(=O)[C@@H]2CCCN2C(=O)[C@@H](Cc2ccccc2)NC(=O)[C@H](Cc2cnc[nH]2)NC1=O | – | – | – | – | – | – | – | – | Activity [8]: 2%; Activity [9]: 6%
CCCC[C@H](NC(C)=O)C(=O)N[C@H]1CC(=O)NCCCC[C@@H](C(N)=O)NC(=O)[C@H](Cc2c[nH]c3ccccc23)NC(=O)[C@@H]2CCCN2C(=O)[C@@H](Cc2ccc(Cl)cc2)NC(=O)[C@H](Cc2c[nH]cn2)NC1=O | 560 nM (antagonist) | > 20000 nM | 4500 nM (antagonist) | 1300 nM (antagonist) | 63 nM (agonist) | > 5000 nM | 82 nM (agonist) | – | –
CCCC[C@H](NC(C)=O)C(=O)N[C@H]1CC(=O)NCCCC[C@@H](C(N)=O)NC(=O)[C@H](Cc2c[nH]c3ccccc23)NC(=O)[C@@H]2CCCN2C(=O)[C@@H](Cc2ccc(-c3ccccc3)cc2)NC(=O)[C@H](Cc2c[nH]cn2)NC1=O | 45 nM (antagonist) | 1500 nM | 1200 nM (antagonist) | 4.1 nM (antagonist) | 5.3 nM (agonist) | 1400 nM (agonist) | 2.5 nM (agonist) | – | –
